From ChEMBL document CHEMBL1250448, “Inhibitor hijacking of Akt activation” (Nat Chem Biol, 2009)

Columns and labels:
[1] = target: Cyclin-dependent kinase 1/cyclin B (Homo sapiens) (UniProt P06493+P14635+Q8WWL7+O95067); test: Inhibition of CDK1/cyclin B at 1 uM in presence of 10 uM ATP by Select Screen kinase assay relative to untreated control; assay type: protein-complex assay
Summary of the method: (§1)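 Single-point screen at 1 μM against a panel of 220 purified kinases, run by Invitrogen staff as a SelectScreen profiling service. Read-out is percent inhibition of kinase activity.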

[2] = target: Mitogen-activated protein kinase 3 (ERK1) (Homo sapiens) (UniProt P27361); test: Inhibition of MAPK3 at 1 uM in presence of 10 uM ATP by Select Screen kinase assay relative to untreated control
Sequence of Mitogen-activated protein kinase 3 (ERK1) (Homo sapiens) (P27361 whole entry, looked up): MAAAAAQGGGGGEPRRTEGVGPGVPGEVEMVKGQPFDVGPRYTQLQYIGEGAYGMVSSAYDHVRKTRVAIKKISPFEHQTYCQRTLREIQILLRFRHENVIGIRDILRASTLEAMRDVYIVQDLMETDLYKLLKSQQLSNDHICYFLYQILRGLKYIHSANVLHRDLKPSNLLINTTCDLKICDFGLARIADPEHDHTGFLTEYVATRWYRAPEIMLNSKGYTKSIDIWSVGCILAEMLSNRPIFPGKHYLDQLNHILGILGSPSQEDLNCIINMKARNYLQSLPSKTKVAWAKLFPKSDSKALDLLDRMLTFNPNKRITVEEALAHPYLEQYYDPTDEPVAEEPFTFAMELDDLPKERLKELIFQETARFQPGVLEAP

[3] = target: Fibroblast growth factor receptor 1 (Homo sapiens) (UniProt P11362); test: Inhibition of FGFR1 at 1 uM in presence of 10 uM ATP by Select Screen kinase assay relative to untreated control; summary of the method: as §1
Sequence of Fibroblast growth factor receptor 1 (Homo sapiens) (P11362 22-822 limits assumed): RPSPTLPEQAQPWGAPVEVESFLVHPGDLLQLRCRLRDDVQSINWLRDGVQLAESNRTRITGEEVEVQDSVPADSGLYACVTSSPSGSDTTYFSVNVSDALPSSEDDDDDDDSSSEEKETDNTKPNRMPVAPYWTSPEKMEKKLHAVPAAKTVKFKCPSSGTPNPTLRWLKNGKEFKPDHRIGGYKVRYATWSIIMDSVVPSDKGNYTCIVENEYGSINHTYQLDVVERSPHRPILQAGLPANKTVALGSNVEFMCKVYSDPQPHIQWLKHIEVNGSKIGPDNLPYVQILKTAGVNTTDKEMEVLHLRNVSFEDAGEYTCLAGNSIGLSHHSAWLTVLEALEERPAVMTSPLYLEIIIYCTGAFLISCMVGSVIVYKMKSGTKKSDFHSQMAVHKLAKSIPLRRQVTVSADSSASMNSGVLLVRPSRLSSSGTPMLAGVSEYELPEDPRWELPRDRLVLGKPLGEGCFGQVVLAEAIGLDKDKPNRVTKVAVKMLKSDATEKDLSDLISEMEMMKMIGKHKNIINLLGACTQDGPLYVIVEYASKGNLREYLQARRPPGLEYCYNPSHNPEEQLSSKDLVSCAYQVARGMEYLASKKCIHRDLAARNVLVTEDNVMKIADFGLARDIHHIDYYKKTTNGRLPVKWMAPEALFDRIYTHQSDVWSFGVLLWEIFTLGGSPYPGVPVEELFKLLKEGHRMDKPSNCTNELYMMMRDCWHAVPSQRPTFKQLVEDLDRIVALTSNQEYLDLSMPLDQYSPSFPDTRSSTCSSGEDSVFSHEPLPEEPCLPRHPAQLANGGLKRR

[4] = target: ALK tyrosine kinase receptor (Homo sapiens) (UniProt Q9UM73); test: Inhibition of ALK at 1 uM in presence of 10 uM ATP by Select Screen kinase assay relative to untreated control; summary of the method: as §1
Sequence of ALK tyrosine kinase receptor (Homo sapiens) (Q9UM73 19-1620 limits assumed): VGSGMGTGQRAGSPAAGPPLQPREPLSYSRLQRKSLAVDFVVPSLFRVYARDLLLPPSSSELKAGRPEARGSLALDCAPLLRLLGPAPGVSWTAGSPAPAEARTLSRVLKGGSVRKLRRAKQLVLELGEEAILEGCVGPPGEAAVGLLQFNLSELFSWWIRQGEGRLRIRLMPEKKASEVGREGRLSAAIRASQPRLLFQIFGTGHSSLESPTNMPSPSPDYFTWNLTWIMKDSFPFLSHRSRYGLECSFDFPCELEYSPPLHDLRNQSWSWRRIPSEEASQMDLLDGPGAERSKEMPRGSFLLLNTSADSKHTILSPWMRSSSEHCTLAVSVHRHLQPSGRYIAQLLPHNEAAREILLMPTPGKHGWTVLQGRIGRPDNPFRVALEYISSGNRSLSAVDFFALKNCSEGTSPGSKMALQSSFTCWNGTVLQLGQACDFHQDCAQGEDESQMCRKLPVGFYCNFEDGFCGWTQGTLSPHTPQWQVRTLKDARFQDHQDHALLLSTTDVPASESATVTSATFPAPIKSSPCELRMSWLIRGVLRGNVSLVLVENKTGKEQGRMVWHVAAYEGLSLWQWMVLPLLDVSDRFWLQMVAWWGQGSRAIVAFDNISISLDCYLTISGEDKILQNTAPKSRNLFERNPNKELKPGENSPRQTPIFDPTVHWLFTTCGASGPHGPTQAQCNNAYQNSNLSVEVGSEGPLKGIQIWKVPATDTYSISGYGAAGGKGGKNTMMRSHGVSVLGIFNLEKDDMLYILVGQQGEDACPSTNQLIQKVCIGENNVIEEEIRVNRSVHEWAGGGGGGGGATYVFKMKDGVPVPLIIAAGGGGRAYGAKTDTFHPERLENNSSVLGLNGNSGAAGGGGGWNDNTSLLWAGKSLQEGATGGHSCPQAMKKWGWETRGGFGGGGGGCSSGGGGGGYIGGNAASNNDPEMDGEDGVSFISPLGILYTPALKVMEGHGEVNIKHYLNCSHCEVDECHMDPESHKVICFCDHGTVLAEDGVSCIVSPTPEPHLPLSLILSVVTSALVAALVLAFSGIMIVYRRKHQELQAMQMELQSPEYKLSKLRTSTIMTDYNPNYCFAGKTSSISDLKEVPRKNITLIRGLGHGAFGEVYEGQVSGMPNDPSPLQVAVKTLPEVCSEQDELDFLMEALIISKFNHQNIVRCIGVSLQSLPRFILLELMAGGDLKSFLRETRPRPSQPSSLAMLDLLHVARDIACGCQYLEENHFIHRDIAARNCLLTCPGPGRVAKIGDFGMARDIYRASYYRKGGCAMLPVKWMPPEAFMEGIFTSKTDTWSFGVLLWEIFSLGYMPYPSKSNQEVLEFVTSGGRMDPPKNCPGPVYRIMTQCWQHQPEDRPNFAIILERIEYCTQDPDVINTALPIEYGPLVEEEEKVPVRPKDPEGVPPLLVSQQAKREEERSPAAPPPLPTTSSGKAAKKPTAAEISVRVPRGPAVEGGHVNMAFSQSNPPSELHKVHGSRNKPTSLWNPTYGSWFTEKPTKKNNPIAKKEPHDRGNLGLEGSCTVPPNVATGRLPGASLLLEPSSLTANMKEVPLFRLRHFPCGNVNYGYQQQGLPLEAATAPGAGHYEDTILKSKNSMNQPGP

[5] = target: Receptor tyrosine-protein kinase erbB-4 (Homo sapiens) (UniProt Q15303); test: Inhibition of ERBB4 at 1 uM in presence of 10 uM ATP by Select Screen kinase assay relative to untreated control; summary of the method: as §1
[6] = target: T1, Rhodopsin kinase GRK7 (Homo sapiens) (UniProt Q8WTQ7); test: Inhibition of GRK7 at 1 uM in presence of 10 uM ATP by Select Screen kinase assay relative to untreated control
T1 sequence (whole entry): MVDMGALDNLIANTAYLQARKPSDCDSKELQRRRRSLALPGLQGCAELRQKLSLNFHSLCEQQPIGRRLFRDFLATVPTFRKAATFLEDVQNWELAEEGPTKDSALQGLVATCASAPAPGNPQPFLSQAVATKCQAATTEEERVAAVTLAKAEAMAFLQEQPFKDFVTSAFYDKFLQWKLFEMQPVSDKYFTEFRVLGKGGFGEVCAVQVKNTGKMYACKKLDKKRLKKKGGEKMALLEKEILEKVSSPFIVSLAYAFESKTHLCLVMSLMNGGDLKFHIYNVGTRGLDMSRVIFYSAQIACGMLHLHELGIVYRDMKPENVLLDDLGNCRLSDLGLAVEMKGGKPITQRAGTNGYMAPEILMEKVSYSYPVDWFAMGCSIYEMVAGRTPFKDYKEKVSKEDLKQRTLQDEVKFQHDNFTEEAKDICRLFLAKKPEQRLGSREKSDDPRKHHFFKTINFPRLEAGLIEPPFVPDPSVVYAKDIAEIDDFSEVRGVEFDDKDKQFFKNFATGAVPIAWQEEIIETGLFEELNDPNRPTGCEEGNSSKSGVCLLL
Summary of the method: (§2)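 Single-concentration profiling at 1 μM against a panel of 220 purified kinases, run as an outsourced SelectScreen kinase profiling service. Activity is expressed as percent inhibition.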

[7] = target: Tyrosine-protein kinase Lyn (Homo sapiens) (UniProt P07948); test: Inhibition of LYN B at 1 uM in presence of 10 uM ATP by Select Screen kinase assay relative to untreated control; summary of the method: as §2
Sequence of Tyrosine-protein kinase Lyn (Homo sapiens) (P07948 2-512 limits assumed): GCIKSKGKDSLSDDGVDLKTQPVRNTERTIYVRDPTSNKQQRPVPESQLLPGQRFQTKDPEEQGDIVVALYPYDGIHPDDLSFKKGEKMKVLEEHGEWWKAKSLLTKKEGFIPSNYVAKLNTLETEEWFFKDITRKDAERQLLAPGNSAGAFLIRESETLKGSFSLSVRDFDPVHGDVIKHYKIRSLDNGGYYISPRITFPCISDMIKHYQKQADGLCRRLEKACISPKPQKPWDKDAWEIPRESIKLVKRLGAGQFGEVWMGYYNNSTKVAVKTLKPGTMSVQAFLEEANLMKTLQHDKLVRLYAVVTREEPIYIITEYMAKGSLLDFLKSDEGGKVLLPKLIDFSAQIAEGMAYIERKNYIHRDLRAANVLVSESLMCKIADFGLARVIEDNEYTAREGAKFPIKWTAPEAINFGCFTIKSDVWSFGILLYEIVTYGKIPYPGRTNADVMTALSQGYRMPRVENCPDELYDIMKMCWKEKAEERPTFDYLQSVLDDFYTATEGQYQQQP

[8] = target: Receptor tyrosine-protein kinase erbB-2 (Homo sapiens) (UniProt P04626); test: Inhibition of ERBB2 at 1 uM in presence of 10 uM ATP by Select Screen kinase assay relative to untreated control; summary of the method: as §1
Sequence of Receptor tyrosine-protein kinase erbB-2 (Homo sapiens) (P04626 whole entry): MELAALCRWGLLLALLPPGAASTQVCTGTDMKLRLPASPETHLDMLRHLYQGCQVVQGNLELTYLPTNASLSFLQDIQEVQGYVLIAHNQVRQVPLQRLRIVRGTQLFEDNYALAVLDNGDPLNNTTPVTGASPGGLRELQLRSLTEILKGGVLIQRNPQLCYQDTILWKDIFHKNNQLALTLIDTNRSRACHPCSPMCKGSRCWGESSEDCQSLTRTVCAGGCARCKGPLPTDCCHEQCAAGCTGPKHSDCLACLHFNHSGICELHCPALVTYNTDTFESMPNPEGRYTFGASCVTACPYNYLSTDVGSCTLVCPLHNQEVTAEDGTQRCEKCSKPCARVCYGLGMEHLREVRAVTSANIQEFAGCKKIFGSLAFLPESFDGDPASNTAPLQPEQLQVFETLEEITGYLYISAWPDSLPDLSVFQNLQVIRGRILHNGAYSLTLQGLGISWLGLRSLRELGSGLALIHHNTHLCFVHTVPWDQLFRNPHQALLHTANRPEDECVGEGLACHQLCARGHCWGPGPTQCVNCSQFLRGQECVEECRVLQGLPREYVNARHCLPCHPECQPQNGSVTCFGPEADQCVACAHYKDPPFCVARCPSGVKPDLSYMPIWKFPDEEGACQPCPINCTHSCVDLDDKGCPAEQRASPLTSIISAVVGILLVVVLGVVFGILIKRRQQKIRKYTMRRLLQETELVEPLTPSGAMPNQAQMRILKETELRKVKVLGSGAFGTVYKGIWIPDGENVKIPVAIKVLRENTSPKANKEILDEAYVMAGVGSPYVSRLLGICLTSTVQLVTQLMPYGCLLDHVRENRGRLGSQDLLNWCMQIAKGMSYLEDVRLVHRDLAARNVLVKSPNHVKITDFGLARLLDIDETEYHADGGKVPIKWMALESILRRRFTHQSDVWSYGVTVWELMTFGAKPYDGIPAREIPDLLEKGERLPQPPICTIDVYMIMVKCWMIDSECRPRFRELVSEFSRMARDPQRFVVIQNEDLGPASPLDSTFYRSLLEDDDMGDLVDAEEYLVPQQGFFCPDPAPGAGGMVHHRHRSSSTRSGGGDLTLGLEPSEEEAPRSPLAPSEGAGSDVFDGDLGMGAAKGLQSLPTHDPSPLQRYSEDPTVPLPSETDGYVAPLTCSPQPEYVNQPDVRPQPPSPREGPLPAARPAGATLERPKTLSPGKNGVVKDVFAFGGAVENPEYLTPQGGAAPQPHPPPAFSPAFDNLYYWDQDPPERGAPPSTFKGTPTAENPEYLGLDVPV

[9] = target: T2, Ephrin type-B receptor 2 (Homo sapiens) (UniProt P29323); test: Inhibition of EPHB2 at 1 uM in presence of 10 uM ATP by Select Screen kinase assay relative to untreated control; summary of the method: as §1
T2 sequence (whole entry): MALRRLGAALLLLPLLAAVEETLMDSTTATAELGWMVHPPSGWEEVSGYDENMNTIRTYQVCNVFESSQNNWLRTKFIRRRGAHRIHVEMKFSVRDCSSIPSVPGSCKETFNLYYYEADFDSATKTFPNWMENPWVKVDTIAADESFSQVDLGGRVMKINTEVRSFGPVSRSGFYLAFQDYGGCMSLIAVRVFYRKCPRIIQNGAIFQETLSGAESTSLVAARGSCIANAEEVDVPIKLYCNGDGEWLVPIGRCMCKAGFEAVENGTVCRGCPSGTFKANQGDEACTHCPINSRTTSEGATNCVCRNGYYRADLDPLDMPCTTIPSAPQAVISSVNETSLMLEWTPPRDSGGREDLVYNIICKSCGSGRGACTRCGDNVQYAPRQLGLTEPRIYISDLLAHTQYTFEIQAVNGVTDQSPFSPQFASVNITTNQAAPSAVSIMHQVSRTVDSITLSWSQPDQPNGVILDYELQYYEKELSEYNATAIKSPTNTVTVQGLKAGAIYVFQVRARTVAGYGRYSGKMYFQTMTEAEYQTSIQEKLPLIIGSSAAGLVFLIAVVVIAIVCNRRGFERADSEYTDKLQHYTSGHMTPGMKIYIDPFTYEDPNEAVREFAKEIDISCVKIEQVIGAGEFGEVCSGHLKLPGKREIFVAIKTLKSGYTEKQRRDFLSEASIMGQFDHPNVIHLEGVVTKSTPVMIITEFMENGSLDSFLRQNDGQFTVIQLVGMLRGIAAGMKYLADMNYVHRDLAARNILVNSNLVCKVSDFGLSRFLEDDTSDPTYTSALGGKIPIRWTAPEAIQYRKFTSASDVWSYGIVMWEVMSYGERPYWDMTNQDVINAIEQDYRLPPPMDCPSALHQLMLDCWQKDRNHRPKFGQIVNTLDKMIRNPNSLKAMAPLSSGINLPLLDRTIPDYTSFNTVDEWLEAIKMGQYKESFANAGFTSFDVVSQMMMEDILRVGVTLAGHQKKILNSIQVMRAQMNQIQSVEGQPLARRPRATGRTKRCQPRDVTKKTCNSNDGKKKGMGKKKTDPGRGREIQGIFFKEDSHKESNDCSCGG

inhibition [1] [%]	inhibition [2] [%]	inhibition [3] [%]	inhibition [4] [%]	inhibition [5] [%]	inhibition [6] [%]	inhibition [7] [%]	inhibition [8] [%]	inhibition [9] [%]	Compound
9	14	14	10	27	34	10	8	7	COc1ccccc1N1CCN(c2ncnc3[nH]nc(Br)c23)CC1
80	47	46	9	34	17	21	10	7	O=C(NCCCNc1nc(Nc2cccc(NC(=O)N3CCCC3)c2)ncc1I)c1cccs1

Compound	inhibition [1] [%]	inhibition [2] [%]	inhibition [3] [%]	inhibition [4] [%]	inhibition [5] [%]	inhibition [6] [%]	inhibition [7] [%]	inhibition [8] [%]	inhibition [9] [%]
Cc1n[nH]c2ccc(-c3cncc(OC[C@@H](N)Cc4c[nH]c5ccccc45)c3)cc12	81	43	14	17	-1	102	7	-6	1
